Source: ChEMBL document CHEMBL1146382, “Design and synthesis of BACE1 inhibitors containing a novel norstatine derivative (2R,3R)-3-amino-2-hydroxy-4-(phenylthio)butyric acid” (Bioorg Med Chem Lett, 2007)
Numbered stars: 1 amine (or outer) side, 2 acyl side, 3 side chain; on linkers, the order of the positions; unused ones are H or OH. Square brackets hold non-standard residues; d marks the D form. Peptide text beside a SMILES is read from it. β3hPhe(2R-OH) = O=C([C@H](O)[C@H](Cc1ccccc1)N[*:1])[*:2]; X1 = O=C([C@H](O)[C@H](CSc1ccccc1)N[*:1])[*:2]

Tests used:
[1] = target: Beta-secretase 1 (Homo sapiens) (UniProt P56817); assay: Inhibition of human recombinant BACE1 at 2 uM
Summary of the method: (§1)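 Recombinant human BACE1 enzymatic assay. Inhibition is expressed as the percent decrease in substrate cleaved by the enzyme.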

[2] = target: Beta-secretase 1 (Homo sapiens) (UniProt P56817); assay: Inhibition of human recombinant BACE1 at 0.2 uM; summary of the method: as §1

Sequence of Beta-secretase 1 (Homo sapiens) (P56817 whole entry): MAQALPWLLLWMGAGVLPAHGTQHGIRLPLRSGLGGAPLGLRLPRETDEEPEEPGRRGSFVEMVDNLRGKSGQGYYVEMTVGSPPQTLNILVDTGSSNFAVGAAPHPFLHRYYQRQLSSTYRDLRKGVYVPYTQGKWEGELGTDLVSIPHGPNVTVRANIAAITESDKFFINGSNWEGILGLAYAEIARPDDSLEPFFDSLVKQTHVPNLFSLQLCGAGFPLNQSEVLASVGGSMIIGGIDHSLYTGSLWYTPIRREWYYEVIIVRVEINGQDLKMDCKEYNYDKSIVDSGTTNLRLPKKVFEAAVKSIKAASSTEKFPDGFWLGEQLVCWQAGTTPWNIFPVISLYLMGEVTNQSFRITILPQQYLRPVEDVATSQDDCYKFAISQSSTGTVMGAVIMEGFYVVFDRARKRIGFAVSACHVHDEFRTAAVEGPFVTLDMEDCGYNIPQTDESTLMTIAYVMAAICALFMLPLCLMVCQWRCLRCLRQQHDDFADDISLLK

SMILES | inhibition [1] [%] | inhibition [2] [%]
CC(C)C[C@H](NC(=O)[C@@H](NC(=O)[C@@H](N)CCC(=O)O)C(C)C)C(=O)N[C@@H](CSc1ccccc1)[C@@H](O)C(=O)N[C@@H](CC(=O)O)C(=O)N[C@@H](C)C(=O)N[C@@H](CCC(=O)O)C(=O)N[C@@H](Cc1ccccc1)C(=O)O (H-EVL[X1]DAEF-OH) | 82 | 34
CC(C)C[C@H](NC(=O)[C@@H](NC(=O)[C@@H](N)CCC(=O)O)C(C)C)C(=O)N[C@@H](Cc1ccccc1)[C@@H](O)C(=O)N[C@@H](CC(=O)O)C(=O)N[C@@H](C)C(=O)N[C@@H](CCC(=O)O)C(=O)N[C@@H](Cc1ccccc1)C(=O)O (H-EVL[β3hPhe(2R-OH)]DAEF-OH) | – | 32
CC(C)C[C@H](NC(=O)[C@@H](NC(=O)[C@@H](N)CCC(=O)O)C(C)C)C(=O)N[C@@H](CSc1ccccc1)[C@@H](O)C(=O)N[C@@H](CC(=O)O)C(=O)O (H-EVL[X1]D-OH) | 69 | –
CC(C)C[C@H](NC(=O)[C@@H](NC(=O)[C@@H](N)CCC(=O)O)C(C)C)C(=O)N[C@@H](CSc1ccccc1)[C@@H](O)C(=O)Nc1cccc(C(=O)O)c1 | 96 | 57
CC(C)C[C@H](NC(=O)[C@@H](NC(=O)[C@@H](N)CNC(=O)c1cc(N)cc(C(=O)O)c1)C(C)C)C(=O)N[C@@H](Cc1ccccc1)[C@@H](O)C(=O)Nc1cccc(C(=O)O)c1 | 98 | 80
CC(C)C[C@H](NC(=O)[C@@H](NC(=O)[C@@H](N)CNC(=O)c1cc(N)cc(C(=O)O)c1)C(C)C)C(=O)N[C@@H](CSc1ccccc1)[C@@H](O)C(=O)Nc1cccc(C(=O)O)c1 | 99 | 86
